Hits are enriched below; roughly 1% of the tested compounds scored in any of these assays.
FXIIa inh = inhibitors of human coagulation factor XIIa; AID 800; purified FXIIa, Boc-QGR-AMC fluorogenic substrate, 2 h; actives 0.3% (n = 220,000); inhibition, % at 5 µM; in the data active = inhibition above about 40%;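 note: 0% = enzyme with no compound and 100% = blank without enzyme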
Thrombin inh = blocks human thrombin protease activity. P00734. actives 0.26% (n = 220,000). AID 1046. alpha-thrombin, Boc-VPR-AMC fluorogenic substrate cleavage. inhibition, % at 5 µM;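 active = inhibition at or above 40%; inactive = inhibition below 40%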;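 note: 0% = enzyme with no compound and 100% = wells without enzyme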
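Material: Human alpha-thrombin protein | Buffer or medium: pH 7.5 Tris-saline with Tween 20 | Reagent: Boc-VPR-AMC substrate, 15 µM final | Schedule: Reaction at ambient temperature | Detection: AMC fluorescence at 355 nm excitation and 460 nm emission | Evaluation: Percent inhibition scaled between no-compound controls and no-enzyme blanks | Controls: no-compound enzyme wells and no-enzyme blanks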
FXIa inh = factor XIa (human) inhibition. purified FXIa, Boc-Glu-Ala-Arg-AMC fluorogenic substrate. P03951. actives 0.14% (n = 220,000). inhibition, % at 5 µM. AID 798;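 active = inhibition of at least 40%; inactive = inhibition below 40%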;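 note: fluorescence of freed AMC excited at 355 nm; 0% = enzyme without compound and 100% = no enzyme blank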
hK5 inh = blocks human kallikrein 5 protease activity; Q9Y337; recombinant hK5, fluorogenic AMC substrate cleavage; inhibition, % at 5 µM; actives 0.59% (n = 210,000); AID 873;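 active = inhibition of 40% or more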;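 note: 0% = enzyme controls without compound and 100% = no-enzyme blanks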
Target sequence (Q9Y337 67-293 limits assumed): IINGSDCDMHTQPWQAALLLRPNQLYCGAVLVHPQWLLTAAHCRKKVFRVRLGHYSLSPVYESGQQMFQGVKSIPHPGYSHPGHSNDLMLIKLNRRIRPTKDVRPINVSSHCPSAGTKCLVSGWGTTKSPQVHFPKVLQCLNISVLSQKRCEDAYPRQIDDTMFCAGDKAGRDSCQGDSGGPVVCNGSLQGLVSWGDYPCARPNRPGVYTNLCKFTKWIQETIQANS
Starred values were filed as active, the others as inactive; . = no result shown; ! = not active in a repeat.

SMILES	FXIIa inh	Thrombin inh	FXIa inh	hK5 inh
CS(=O)(=O)N(CC(=O)NCc1ccccc1)Cc1ccc(Cl)cc1	3.3	-1.6	-7.3	-6.1
N#CC1=C(N)SC(N)=C(C#N)C1CCC1CCCCC1	5.8	0.6	1.4	-18.4
COC1CCCN(Cc2cn(C)nc2-c2ccc(Oc3ccccc3)cc2)C1 (stereo not given)	11.3	1.9	5.2	.
O=c1c2ccccc2nc2n1CCC2	14.0	-2.1	4.4	59.8*
CN1CCN(C(=O)c2ccc3c(=O)n4c(nc3c2)CCCCC4)CC1	8.0	13.4	2.4	42.3*
CC(=O)OCC1(C)CN(c2ccccc2)N(C(=O)c2ccc(C(C)(C)C)cc2)C1=O (stereo not given)	1.2	43.3*	-5.5	-0.5
Cc1cccc(Cn2cnc3c(NS(C)(=O)=O)c(C)c(C)cc32)c1	13.2	1.5	0.0	57.0*
COc1ccc(C(=O)Nc2ccccc2C(=O)O)cc1NC(=O)C(c1ccccc1)c1ccccc1	7.4	-2.3	1.5	2.8
Cc1c(C#N)c(O)n(CCO)c(=O)c1N=Nc1ccccc1	7.4	-4.1	6.1	5.3
Cc1cc(=O)oc(C)c1C(=O)n1nc(C)c2c1C[C@@H]1[C@H]2C1(C)C	5.7	-2.1	5.9	1.8
COc1cc(C(=O)NCC(=O)OCn2nnc3ccccc3c2=O)cc(OC)c1OC	28.6	-5.8	40.3*	17.6
CCCN1C(=O)c2cc(C(=O)Nc3ccc(OC)cc3OC)ccc2C1Nc1ccc(OC)cc1OC (stereo not given)	13.1	-0.5	3.1	.
COC(=O)c1ccc(NC(=S)Nc2ccc(O)cc2)cc1	61.1*	14.5	27.9	33.1
O=c1[nH]c2ccccc2nc1-c1ccc(Cl)cc1	10.4	4.1	5.5	3.4
CCN(CC)C(=O)c1ccccc1NC(=O)CN1C(=O)c2ccccc2C1=O	-0.7	-1.8	-6.0	-3.6
COc1cc2c(cc1OC)CN(S(C)(=O)=O)CC2	16.6	2.5	7.5	-1.7
Cc1ccc(-c2cn(-c3ccccc3)c(SCC(N)=O)n2)cc1C	11.8	-7.2	3.0	5.9
CCC(C)(C)n1nnnc1C(c1cc2ccc(OC)cc2[nH]c1=O)N1CCN(C2CCCCC2)CC1 (stereo not given)	-2.7	30.9	7.3	57.4*
O=C(c1ccccc1NS(=O)(=O)c1cccc(C(F)(F)F)c1)N1CCc2ccccc21	6.6	-5.9	6.5	-12.0
COc1ccccc1CC(=O)NCc1csc(-c2cccs2)n1	44.9*	11.3	47.2*	9.5
N#C/C(=N\O)c1nc2ccccc2s1	26.0	34.9	30.1	42.7*
CC(C(=O)O)N1C(=O)/C(=C/C=C/c2ccco2)SC1=S (stereo not given)	-5.1	14.9	-0.4	59.4*
CCOc1ccc(OCC)c(NC(=O)C2CCCN(S(=O)(=O)c3c(C)n[nH]c3C)C2)c1 (stereo not given)	10.7	1.0	3.5	-0.6
COc1ccc(CCNC(=O)C(=O)Nc2ccc3c(c2)OCO3)cc1OC	6.0	-14.9	-0.7	-5.1
CCCOc1ccc(N2C(=O)CC(N(CCc3ccc(OC)cc3)C(=O)c3ccccc3)C2=O)cc1 (stereo not given)	-0.4	-4.9	-7.7	-2.6
SMILES	FXIIa inh	Thrombin inh	FXIa inh	hK5 inh
CN1CCN(C(=O)c2ccc(C(F)(F)F)cc2)CC1	23.7	25.1	27.6	46.1*
COC(=O)c1cccc(NC(=S)Nc2cc(Cl)ccc2OC)c1	13.4	-0.8	0.4	.
O=C(Cc1cccs1)Nc1nnc(CCc2ccccc2)s1	15.5	54.4*	40.7*	42.8*
CCOc1ccc(NC(=S)N=Nc2c(O)[nH]c3ccccc23)cc1	5.7	-2.7	-1.1	-6.4
Cc1ccc(C(=O)CSc2nnc(COc3ccc(C#N)cc3)n2-c2ccccc2)cc1	15.2	1.9	12.4	-1.4
CC(=O)N1CCC2(CC1)NC(=O)N(c1ccccc1)N2	5.1	-7.9	-4.0	-3.0
CCCN(CCC)C(=O)Cn1ccc(=N)c2ccccc21	16.5	34.2	2.9	45.7*
CCOC(=O)Cc1csc(NC(=O)COc2ccc(N(C)S(=O)(=O)c3cccs3)cc2)n1	10.3	0.6	4.0	-10.2
N#C/C(=C(/O)c1ccc(F)cc1)c1nc2ccccc2s1	11.5	-8.0	9.1	6.6
COc1ccccc1NC(=O)CSc1nnnn1C	59.3*	-1.0	33.1	6.6
COc1cccc(-c2csc(N3CCN(C(=S)Nc4ccccc4)CC3)n2)c1	-4.2	1.9	-4.9	112.1*
Cc1cccc2cc(CNC3CCCC3)c(Cl)nc12	7.7	-11.7	-5.8	2.4
O=C(CN(C(=O)c1ccc(Cl)cc1)C1CCCCC1)Nc1ccc(Cl)c([N+](=O)[O-])c1	10.7	1.9	5.8	-6.1
COC(=O)CC1C(=O)NCCN1C(=S)Nc1cccc(C)c1 (stereo not given)	44.9*	-3.4	34.5	-20.8
CCc1nnc(NC(=O)CSc2nc3ccccc3o2)s1	-0.4	10.9	6.7	41.8*
Cc1nn(C)c(C)c1S(=O)(=O)N1CCC(C(=O)NCCC2=CCCCC2)CC1	40.6*	41.8*	6.6	65.4*
O=C(CSc1ncccn1)N/N=C/c1cccc(OC2CSC2)c1	17.3	7.6	67.8*	15.7
O=C1CC(SCc2nc3ccccc3[nH]2)C(=O)N1c1ccc(F)cc1 (stereo not given)	6.0	25.3	-11.1	53.7*
OC(CN1C2=NCCN2c2ccccc21)c1ccc(Br)cc1 (stereo not given)	0.9	12.4	7.4	52.9*
COc1ccc(C2CC(c3ccccc3)=NN2C(=O)CN2CCN(Cc3ccccc3)CC2)cc1 (stereo not given)	26.6	84.8*	32.1	28.8
Cc1nn(-c2ccccc2)c(N)c1C1(O)C(=O)N(C)c2ccccc21 (stereo not given)	9.9	-0.5	7.1	-8.0
Cc1cc(C)n(CC2CC(=O)N(c3ccc(Cl)c(Cl)c3)C2=O)n1 (stereo not given)	15.7	21.3	17.7	53.8*
COc1ccc(/C=N/OCC(=O)Nc2nc3ccccc3s2)cc1	11.2	0.5	10.3	-12.5
CC(O)c1nc2ccccc2n1CC(=O)N1CCN(c2ccccc2)CC1 (stereo not given)	5.6	-2.4	-1.8	2.0
COc1ccc(NC(=O)c2ccco2)cc1NC(=O)c1cc2ccccc2o1	3.3	21.1	-1.0	54.1*
Cc1c(C#N)c(O)n(CCO)c(=O)c1N=Nc1ccc(S(N)(=O)=O)cc1	25.4	46.7*	26.9	11.4
COC(=O)c1ccc(COc2ncnc3c(Cl)cc(Cl)cc23)o1	6.1	0.4	-0.6	-5.3
Cc1nc(-c2cnn(-c3ccccc3)c2)c2cc(C)oc2n1	29.4	66.9*	16.1	4.5
CCCCCOc1ccc(Cn2ccnc2)cc1[N+](=O)[O-]	9.2	-0.1	6.2	-24.1
